Experimental data reported in ChEMBL document CHEMBL2202988, “D-amino acid based protein arginine deiminase inhibitors: Synthesis, pharmacokinetics, and in cellulo efficacy” (ACS Med Chem Lett, 2012).
Activity calls are given as the source filed them. The rule behind the calls is not given here.

What was measured:
MDA-MB-231 [1] = experiment: Cytotoxicity against human MDA-MB-231 cells assessed as decrease in cell number at 400 uM after 96 hrs by trypan blue assay; assay type: functional, cell-based
Procedure, shortened: (§1)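 MDA-MB-231 breast cancer cells (PAD1-overexpressing) exposed to inhibitor at 100, 200 and 400 μM; percent viability and cell number read 96 h after addition.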

MDA-MB-231 [2] = experiment: Antiproliferative activity against human MDA-MB-231 cells assessed as Ki-67 level at 100 to 400 uM; assay type: functional, cell-based
Procedure, shortened: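 MDA-MB-231 triple-negative breast cancer cells (PAD1-overexpressing) exposed to inhibitor at 100, 200 and 400 μM; Ki-67 level taken as the proliferation read-out; tunicamycin at increasing amounts served as positive control for cell-cycle arrest.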

Mus musculus [3] = experiment: Toxicity in C57BL/6J mouse assessed as change in body weight at 5 to 150 mg/kg, po after 1 to 96 hrs; assay type: organism-based; design: route oral; details: in vivo
Procedure, shortened: (§2)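 Oral dosing of mice (n = 10) at varying doses up to 150 mg/kg; percent change in body weight followed to 96 h, significance at P <0.05.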

MDA-MB-231 [4] = experiment: Cytotoxicity against human MDA-MB-231 cells assessed as cell viability at 400 uM after 96 hrs by trypan blue assay; assay type: functional, cell-based; procedure, shortened: as §1
MDA-MB-231 [5] = experiment: Induction of apoptosis in human MDA-MB-231 cells assessed as caspase-3 activity at 100 to 400 uM; assay type: functional, cell-based
Procedure, shortened: (§3)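 MDA-MB-231 cells given inhibitor at 100, 200 and 400 μM; caspase 3 activity measured 96 h after administration.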

Mus musculus [6] = experiment: Toxicity in po dosed C57BL/6J mouse; assay type: organism-based; details: in vivo
Procedure, shortened: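 Mice (n = 10 per group) were dosed per os at varying doses up to 150 mg/kg. Percent change in total body weight was tracked to 96 h, along with observable signs of toxicity. MTD was taken as the highest dose causing no weight loss or significant toxicity signs. Weight change was tested for significance (P < 0.05).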

[7] = Drug level in C57Bl/6 mouse serum at 2.5 mg/kg, iv after 4 hrs by LC-MS/MS analysis; assay type: ADME, organism-based; design: dose 2.5 mg/kg, route intravenous; details: read-out: Drug uptake
Procedure, shortened: (§4)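 Mice dosed by iv (2.5 or 10 mg/kg) or ip (10 mg/kg) injection; serum/plasma drug levels measured over time up to 4 h, plotted as mean levels.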

Liver = experiment: Half life in mouse liver microsomes; assay type: ADME, Microsome
Procedure, shortened: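 Stability assessed by incubation with murine hepatic microsomes; half-life derived from compound remaining over time.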

MDA-MB-231 [8] = experiment: Cytotoxicity against human MDA-MB-231 cells assessed as decrease in cell viability at 200 to 400 uM after 96 hrs by trypan blue assay; assay type: functional, cell-based; procedure, shortened: as §1
[9] = Drug level in C57Bl/6 mouse serum at 2.5 mg/kg, iv after 2 hrs by LC-MS/MS analysis; assay type: ADME, organism-based; design: dose 2.5 mg/kg, route intravenous; details: read-out: Drug uptake; procedure, shortened: as §4
[10] = Drug level in C57Bl/6 mouse serum at 10 mg/kg, ip after 4 hrs by LC-MS/MS analysis; assay type: ADME, organism-based; design: dose 10 mg/kg, route intraperitoneal; details: read-out: Drug uptake; procedure, shortened: as §4
MDA-MB-231 [11] = experiment: Induction of apoptosis in human MDA-MB-231 cells assessed as increase in caspase-3 activity; assay type: functional, cell-based; procedure, shortened: as §3
Mus musculus [12] = experiment: Drug metabolism in C57Bl/6 mouse at 10 mg/kg, ip measured within 4 hrs by LC-MS/MS analysis; assay type: ADME, organism-based; design: dose 10 mg/kg, route intraperitoneal; details: in vivo; procedure, shortened: as §4
Mus musculus [13] = experiment: Toxicity in C57BL/6J mouse assessed as hunching at 150 mg/kg, po after 1 to 4 hrs; assay type: organism-based; design: dose 150 mg/kg, route oral; details: in vivo
Procedure, shortened: (§5)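 Mice dosed per os at graded levels up to 150 mg/kg; observable physiological signs (shaking, anxiety, hunching, heavy breathing, stool changes, diarrhea) recorded after treatment, with monitoring over the following days.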

Mus musculus [14] = experiment: Toxicity in C57BL/6J mouse assessed as heavy breathing at 150 mg/kg, po after 1 to 4 hrs; assay type: organism-based; design: dose 150 mg/kg, route oral; details: in vivo; procedure, shortened: as §5
Mus musculus [15] = experiment: Toxicity in C57BL/6J mouse assessed as occurrence of diarrhea at 150 mg/kg, po after 2 to 3 days; assay type: organism-based; design: dose 150 mg/kg, route oral; details: in vivo; procedure, shortened: as §5
Mus musculus [16] = experiment: Toxicity in C57BL/6J mouse assessed as body shaking at 150 mg/kg, po after 1 to 4 hrs; assay type: organism-based; design: dose 150 mg/kg, route oral; details: in vivo; procedure, shortened: as §5
Mus musculus [17] = experiment: Toxicity in C57BL/6J mouse assessed as loss in body weight at 100 to 150 mg/kg, po after 96 hrs; assay type: organism-based; design: dose 100-150 mg/kg, route oral; details: in vivo; procedure, shortened: as §2
Mus musculus [18] = experiment: Drug metabolism in C57Bl/6 mouse at 10 mg/kg, iv measured within 2 hrs by LC-MS/MS analysis; assay type: ADME, organism-based; design: dose 10 mg/kg, route intravenous; details: in vivo; procedure, shortened: as §4
Mus musculus [19] = experiment: Toxicity in C57BL/6J mouse assessed as anxiety at 150 mg/kg, po after 1 to 4 hrs; assay type: organism-based; design: dose 150 mg/kg, route oral; details: in vivo; procedure, shortened: as §5
Mus musculus [20] = experiment: Toxicity in C57BL/6J mouse assessed as bloody stools at 150 mg/kg, po; assay type: organism-based; design: dose 150 mg/kg, route oral; details: in vivo; procedure, shortened: as §5
MDA-MB-231 [21] = experiment: Antiproliferative activity against human MDA-MB-231 cells assessed as decrease in Ki-67 level; assay type: functional, cell-based
Procedure, shortened: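 MDA-MB-231 triple-negative breast cancer cells (PAD1-overexpressing) treated at 100, 200 and 400 μM. Ki-67 levels assessed 96 h after administration. Tunicamycin served as the positive control for cell cycle arrest.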

Row | SMILES | Activity (MDA-MB-231 [1]) | Activity (MDA-MB-231 [2]) | Activity (Mus musculus [3]) | MTD (Mus musculus [6]) | t1/2 (Liver) | Activity (MDA-MB-231 [8]) | Activity (MDA-MB-231 [11]) | other results
1 | N=C(CF)NCCC[C@@H](NC(=O)c1ccccc1C(=O)O)C(N)=O | inactive | inactive | Non-toxic | > 150 mg/kg | – | – | – | Activity (MDA-MB-231 [4]): inactive; Activity (MDA-MB-231 [5]): inactive
2 | N=C(CCl)NCCC[C@@H](NC(=O)c1ccccc1)C(N)=O | Active | inactive | Non-toxic | > 150 mg/kg | 33 min | Active | Dose-dependent effect | concentration at 4 h [7]: 10 nM; concentration at 2 h [9]: 21 nM; concentration at 4 h [10]: 10 nM
3 | N=C(CCl)NCCC[C@H](NC(=O)c1ccccc1)C(N)=O | Active | inactive | – | 75 mg/kg | 37 min | Active | Dose-dependent effect | Drug metabolism (Mus musculus [12]): Active; Activity (Mus musculus [13]): Toxic; Activity (Mus musculus [14]): Toxic; Activity (Mus musculus [15]): Toxic; Activity (Mus musculus [16]): Toxic; Activity (Mus musculus [17]): Toxic; Drug metabolism (Mus musculus [18]): Active; Activity (Mus musculus [19]): Toxic; Activity (Mus musculus [20]): Toxic
4 | CC(=O)N[C@H]1[C@@H](O[C@@H]2O[C@H](CC(O)[C@H]3O[C@@H](n4ccc(=O)[nH]c4=O)[C@H](O)[C@@H]3O)[C@H](O)[C@H](O)[C@H]2NC(=O)/C=C/CC(C)C)O[C@H](CO)[C@@H](N)[C@@H]1O (some centres not stated) | – | – | – | – | – | – | – | Activity (MDA-MB-231 [21]): Active
